This passage reports T/C and Activity results from ChEMBL document CHEMBL3244396, “Synthesis and antileukemic activity of 5-substituted 2,3-dihydro-6,7-bis(hydroxymethyl)-1H-pyrrolizine diesters” (J Med Chem, 1977).

For series [1], the system named is P388. Briefly: Antitumor activity against mouse P388 cells allografted in male CDF1 mouse assessed as disease cures by measuring 30-days host survival at 100 mg/kg, ip administered daily for 9 days as saline with Tween-80 solution starting 24 hrs after tumor inoculation relative to control. It counts as functional. Particulars: route intraperitoneal. The method, boiled down: (§1)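 P388 ascitic cell inoculum given ip to CDF1 mice of the sex in each line. Nine daily ip doses in saline with Tween-80 as vehicle, starting 24 h after inoculation. Median survival time expressed as %T/C (>125 significant); "cure" defined as 30-day survival.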

Series [2] has as its system P388. Briefly: Antitumor activity against mouse P388 cells allografted in female CDF1 mouse assessed as disease cures by measuring 30-days host survival at 25 mg/kg, ip administered daily for 9 days as saline with Tween-80 solution starting 24 hrs after tumor inoculation relative to control. The settings on record: route intraperitoneal. Format: functional. The method, boiled down: as §1

The test system of series [3] is P388. Briefly: Antitumor activity against mouse P388 cells allografted in female CDF1 mouse assessed as change in body weight at 200 mg/kg, ip administered daily for 9 days as saline with Tween-80 solution starting 24 hrs after tumor inoculation. Format: functional. The settings on record: route intraperitoneal. The gist of the method:
(§2)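 Ascitic fluid carrying P388 cells was inoculated ip. Compound was given ip in nine daily doses, starting 24 h after inoculation, in Klucel (hydroxypropylcellulose) suspension or in saline with Tween-80. Body-weight difference (treated minus control) was recorded on day 5. Survival was scored as %T/C of median survival time, and 30-day survival counted as cure.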

Series [4] has as its system P388. Briefly: Antitumor activity against mouse P388 cells allografted in female CDF1 mouse assessed as disease cures by measuring 30-days host survival at 50 mg/kg, ip administered daily for 9 days as saline with Tween-80 solution starting 24 hrs after tumor inoculation relative to control. Format: functional. The settings on record: route intraperitoneal. The gist of the method: as §1

The subject of series [5] is P388. Briefly: Antitumor activity against mouse P388 cells allografted in female CDF1 mouse assessed as change in body weight at 100 mg/kg, ip administered daily for 9 days as saline with Tween-80 solution starting 24 hrs after tumor inoculation. Format: functional. Particulars: route intraperitoneal. The gist of the method: as §2
For series [6], the system named is Mus musculus. Briefly: Toxicity in female CDF1 mouse allografted with mouse P388 cells assessed as animal survival at 200 mg/kg, ip administered daily for 9 days as saline with Tween-80 solution starting 24 hrs after tumor inoculation. It counts as organism-based. The arrangement: dose 200 mg/kg, route intraperitoneal. The settings on record: in vivo. The gist of the method:
(§3)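 P-388 leukemia ascitic fluid implanted ip. Compound dosed ip in saline with Tween-80 vehicle, once daily for nine doses from 24 h after tumor inoculation. Acute toxicity scored as toxicity-day survivors per group. Survival was followed up to 30 days, with 30-day survival counted as "cure". Follows NCI screening protocols.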

Series [7] has as its system P388. Briefly: Antitumor activity against mouse P388 cells allografted in male CDF1 mouse assessed as disease cures by measuring 30-days host survival at 50 mg/kg, ip administered daily for 9 days as saline with Tween-80 solution starting 24 hrs after tumor inoculation relative to control. The settings on record: route intraperitoneal. It counts as functional. The method, boiled down: as §1

For series [8], the system named is P388. Briefly: Antitumor activity against mouse P388 cells allografted in male CDF1 mouse assessed as change in body weight at 50 mg/kg, ip administered daily for 9 days as saline with Tween-80 solution starting 24 hrs after tumor inoculation. It counts as functional. Particulars: route intraperitoneal. The method, boiled down: as §2
Series [9] has as its system P388. Briefly: Antitumor activity against mouse P388 cells allografted in female CDF1 mouse assessed as disease cures by measuring 30-days host survival at 400 mg/kg, ip administered daily for 9 days as saline with Tween-80 solution starting 24 hrs after tumor inoculation relative to control. It counts as functional. The settings on record: route intraperitoneal. The method, boiled down: as §1

In series [10] the test system is Mus musculus. Briefly: Toxicity in female CDF1 mouse allografted with mouse P388 cells assessed as animal survival at 50 mg/kg, ip administered daily for 9 days as saline with Tween-80 solution starting 24 hrs after tumor inoculation. Format: organism-based. Particulars: in vivo. The arrangement: dose 50 mg/kg, route intraperitoneal. The gist of the method: as §3

Series [11] relates to P388. Briefly: Antitumor activity against mouse P388 cells allografted in female CDF1 mouse assessed as disease cures by measuring 30-days host survival at 200 mg/kg, ip administered daily for 9 days as saline with Tween-80 solution starting 24 hrs after tumor inoculation relative to control. Format: functional. Particulars: route intraperitoneal. The gist of the method:
as §1

Series [12] relates to P388. Briefly: Antitumor activity against mouse P388 cells allografted in male CDF1 mouse assessed as change in body weight at 25 mg/kg, ip administered daily for 9 days as saline with Tween-80 solution starting 24 hrs after tumor inoculation. Format: functional. Particulars: route intraperitoneal. The gist of the method:
as §2

Series [13] deals with P388. Briefly: Antitumor activity against mouse P388 cells allografted in female CDF1 mouse assessed as change in body weight at 50 mg/kg, ip administered daily for 9 days as saline with Tween-80 solution starting 24 hrs after tumor inoculation. Format: functional. Particulars: route intraperitoneal. The method, boiled down:
as §2

Series [14] concerns P388. Briefly: Antitumor activity against mouse P388 cells allografted in male CDF1 mouse assessed as change in body weight at 100 mg/kg, ip administered daily for 9 days as saline with Tween-80 solution starting 24 hrs after tumor inoculation. Format: functional. The settings on record: route intraperitoneal. The method, boiled down:
as §2

In series [15] the test system is P388. Briefly: Antitumor activity against mouse P388 cells allografted in male CDF1 mouse assessed as disease cures by measuring 30-days host survival at 25 mg/kg, ip administered daily for 9 days as saline with Tween-80 solution starting 24 hrs after tumor inoculation relative to control. It counts as functional. Particulars: route intraperitoneal. The gist of the method: as §1

Series [16] has as its system Mus musculus. Briefly: Toxicity in male CDF1 mouse allografted with mouse P388 cells assessed as animal survival at 100 mg/kg, ip administered daily for 9 days as saline with Tween-80 solution starting 24 hrs after tumor inoculation. Format: organism-based. The arrangement: dose 100 mg/kg, route intraperitoneal. Particulars: in vivo. The gist of the method: as §3
In series [17] the test system is Mus musculus. Briefly: Toxicity in female CDF1 mouse allografted with mouse P388 cells assessed as animal survival at 25 mg/kg, ip administered daily for 9 days as saline with Tween-80 solution starting 24 hrs after tumor inoculation. Format: organism-based. The settings on record: in vivo. The arrangement: dose 25 mg/kg, route intraperitoneal. The method, boiled down:
as §3

Series [18] has as its system P388. Briefly: Antitumor activity against mouse P388 cells allografted in female CDF1 mouse assessed as change in body weight at 25 mg/kg, ip administered daily for 9 days as saline with Tween-80 solution starting 24 hrs after tumor inoculation. The settings on record: route intraperitoneal. It counts as functional. The method, boiled down:
as §2

Series [19] concerns P388. Briefly: Antitumor activity against mouse P388 cells allografted in female CDF1 mouse assessed as change in body weight at 400 mg/kg, ip administered daily for 9 days as saline with Tween-80 solution starting 24 hrs after tumor inoculation. It counts as functional. The settings on record: route intraperitoneal. The method, boiled down: as §2
Series [20] has as its system Mus musculus. Briefly: Toxicity in female CDF1 mouse allografted with mouse P388 cells assessed as animal survival at 100 mg/kg, ip administered daily for 9 days as saline with Tween-80 solution starting 24 hrs after tumor inoculation. The arrangement: dose 100 mg/kg, route intraperitoneal. The settings on record: in vivo. Format: organism-based. The gist of the method:
as §3

The subject of series [21] is P388. Briefly: Antitumor activity against mouse P388 cells allografted in female CDF1 mouse assessed as disease cures by measuring 30-days host survival at 100 mg/kg, ip administered daily for 9 days as saline with Tween-80 solution starting 24 hrs after tumor inoculation relative to control. It counts as functional. The settings on record: route intraperitoneal. The method, boiled down:
as §1

The subject of series [22] is Mus musculus. Briefly: Toxicity in male CDF1 mouse allografted with mouse P388 cells assessed as animal survival at 50 mg/kg, ip administered daily for 9 days as saline with Tween-80 solution starting 24 hrs after tumor inoculation. Format: organism-based. The arrangement: dose 50 mg/kg, route intraperitoneal. The settings on record: in vivo. The gist of the method:
as §3

With `CCCCNC(=O)OCc1c(COC(=O)NCCCC)c(-c2ccc(Cl)c(Cl)c2)n2c1CCC2`, the T/C in the series on P388 [1] worked out at 160%; in the series with P388 [2] it was 159%; in the series on P388 [4] it was 171%; in the series with P388 [7], 137%; in the series on P388 [9], 84%; in the series on P388 [11], 163%. In addition, the T/C in the series with P388 [15] stood at 138%; in the series with P388 [21], 181%. Further, the Activity in the series with P388 [3] is reported as -3.2 g; in the series with P388 [5], -2 g; with Mus musculus [6], “Non-toxic”; in the series on P388 [8], -1.1 g; with Mus musculus [10] it was “Non-toxic”; with P388 [12], -1.9 g. The Activity was -1.9 g in the series with P388 [13]; -0.4 g in the series on P388 [14]; “Non-toxic” with Mus musculus [16]; “Non-toxic” in the series on Mus musculus [17]; -1.2 g in the series with P388 [18]; -3.6 g with P388 [19]. Also, the Activity result in the series on Mus musculus [20] and with Mus musculus [22] was “Non-toxic” in each case.

A word on the T/C: it is the ratio of treated to control.
